PubChem BioAssay
A number with no mark means an inactive call. Records with an inconclusive call do not appear. Activity calls are given as the source filed them.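 How the source made its calls, unless noted: active means growth inhibition above 25% in both replicates, a cutoff set 3 SD above the mean; inconclusive means above 25% in only one replicate; inactive means the rest.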

How the values were obtained:
[1] = S. cerevisiae growth inhibition in permissive medium (OD615), pilot counter-assay for S. cerevisiae lifespan shortening project, permissive growth control (AID 705); details: OD615, 24 h, at 10 µM, hits give high values
Outline: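 assay system = Saccharomyces cerevisiae strain carrying genetically modified DeaD replicative-lifespan system | medium = SC raffinose/galactose permissive medium | dosing = 10 µM single dose, 0.25% DMSO | schedule = 24 h compound exposure at 30 °C after 4 h pre-growth | measured by = OD at 615 nm | read-out basis = growth inhibition from lowered OD615 after 24 h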

[2] = S. cerevisiae growth inhibition in restrictive medium, OD615, pilot screen, restrictive growth control, yeast lifespan reduction project (AID 706;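 active means growth inhibition above a set limit, 3 SD over mean compound inhibition, in both replicates, cut at about 43% in these data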;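 further: modified DeaD lifespan yeast strain shifted to restrictive glucose medium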); details: OD615, 48 h, at 10 µM, hits give high values
Outline: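 Buffer or medium: CSMM-D glucose medium. Material: genetically modified Saccharomyces cerevisiae, DeaD replicative lifespan assay strain. Times: 48 h compound exposure at 30 °C. Measured by: optical density at 615 nm.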

[3] = doxorubicin toxicity protection in MRP-1 cells – H69AR cells, CellTiter-Glo, duplicate, MRP-1 activator project, pilot screen (AID 807;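 active means viability increase at or above a cutoff of the median across tested compounds plus 3 SD, cut at about 8.5% in these data, passing the limit was not always enough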;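 further: compound pretreatment 18-22 h then 72 h combined with doxorubicin; 0% = doxorubicin alone and 100% = vehicle without doxorubicin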); details: H69AR viability with doxorubicin, CellTiter-Glo luminescence; at 10 µM; hits give high values
[4] = viability of HCT116 without oncogenic beta-catenin – human colon tumor cells, pilot screen (AID 823;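 active means cell viability at or below a set limit in both duplicate runs, the limit being the all-compound median minus 4 SD, cut at about 23% in these data, passing the limit was not always enough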;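 further: 0% = wells killed by 20 µM Hyamine and 100% = untreated DMSO cell wells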); details: HCT116 beta-catenin knockout viability, CellTiter-Glo, 60 h; at 10 µM; hits give low values
[5] = viability of PTEN-null HCT116 cells – cell-based, HCT116 clonal line, CellTiter-Glo, pilot screen (AID 824;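 active means viability at or below 27.92% in each of two runs, the all-compound median minus 4 SD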;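 further: 0% = 20 µM Hyamine control and 100% = vehicle cell control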); details: HCT116 PTEN-deleted viability, 60 h, at 10 µM, hits give low values
[6] = RAM pathway blockade in budding yeast – dse1pr::URA3 reporter, 5-FOA selection, pilot screen (AID 869;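 active means inhibition over a set limit, the all-compound mean plus 3 SD, in both replicate runs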;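 further: 0% = DMSO wells with no growth and 100% = 10 µM 1-NA-PP1 with full growth; RAM network block rescues cells from 5-FOA so hits raise OD615 growth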); details: S. cerevisiae dse1pr::URA3 5-FOA growth, OD615, 2 d; at 10 µM; hits give high values; strain carries analog-sensitive mutant Cbk1 kinase
[7] = RAM signaling pathway blockade in yeast – S. cerevisiae, Pdr1DBD-CYC8 efflux-inhibited sensitized strain, primary screen (AID 1298;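 active means RAM network inhibition above 8.4% in each of two replicates, 3 SD over the compound average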;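 further: 0% = DMSO untreated cells without growth and 100% = 10 µM 1-NA-PP1 full growth; higher means more yeast growth rescued from 5-FOA killing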); details: S. cerevisiae cbk1-as DSE1-URA3 strain, 5-FOA growth OD615, 2 d; at 50 µM; hits give high values

Row | SMILES | growth inhibition [1] | growth inhibition [2] | viability increase [3] | viability [4] | viability [5] | inhibition [6] | RAM network inhibition [7]
1 | CN1CCN(c2cc(=O)n(-c3ccc(Cl)cc3)c(=O)[nH]2)CC1 | -1.55% | -1.23% | 0.27% | 108% | 102% | 0.42% | 2.42%
2 | CNS(=O)(=O)c1ccc(Oc2ccc(S(=O)(=O)NC)cc2)cc1 | 2.02% | 2.91% | -0.17% | 86.7% | 83.9% | 2% | 3.27%
3 | CCCOC(=O)CC1C(=O)NCCN1Cc1ccc(F)cc1 (stereo unspecified) | -12.3% | -6.77% | -1.04% | 104% | 98.3% | 2.83% | 1.73%
4 | O=C(c1cnn(-c2ccccc2)c1-n1cccc1)N1CCN(C2CCCCC2)CC1 | -1.61% | 5.93% | -3.1% | 94% | 93.4% | 1.35% | 2.87%
5 | Cn1c(C(=O)NCCc2ccsc2)cc2c(=O)n(C)c3ccccc3c21 | -13.2% | -8.68% | -4.49% | 105% | 92.2% | 2.64% | 4.41%
6 | COc1cc(OC)c(Cl)cc1N | -8.61% | -16.7% | -2.54% | 98% | 95.7% | 1.47% | 2.8%
7 | COc1ccccc1NC(=O)N1CCN(c2ccc3nncn3n2)CC1 | -3.47% | 0.79% | 0.48% | 106% | 103% | -0.315% | 0.69%
8 | CC1CCc2nc3ccc(S(=O)(=O)N4CCC(C(=O)NC5CCCC5)CC4)cc3c(C(=O)O)c2C1 (stereo unspecified) | -0.78% | 10.5% | -2.1% | 94.8% | 95.4% | 1.08% | 3.59%
9 | CCSC(C)CC1CC(=O)CC(=O)C1 (stereo unspecified) | -11.7% | 6.03% | 0.29% | 94% | 89.9% | 1.39% | 2.13%
10 | CC1CCCN(C(=O)C(Cc2ccccc2)n2cccc2)C1 (stereo unspecified) | -11.8% | -13% | -3.01% | 87.3% | 88.4% | 2% | 0.97%
11 | CN1CCN(c2cc3c(c4c2[nH]c2ccccc24)C(=O)CC(C)(C)C3)CC1 | -15.3% | 4.61% | -8.46% | 1.73% (active) | 1.58% (active) | 0.76% | 0.78%
12 | O=C1CC(c2cccnc2)c2cc3c(cc2N1)OCCO3 (stereo unspecified) | 2.41% | -0.935% | -2.86% | 91.5% | 91.9% | 2.35% | 2.43%
13 | COc1c(Cl)cc(-c2noc(C)c2C(=O)NC(C)C)cc1Cl | -17.1% | -15.9% | 0.34% | 98.1% | 96.4% | 1.33% | 2.37%
14 | CCc1ccc(C2CC(c3ccc(C)cc3)n3nc(N)nc3N2)cc1 (stereo unspecified) | 5.21% | 24.1% | 0.11% | 101% | 107% | 1.35% | 8.9%
15 | CCOC(=O)CSC(CC)C(=O)Nc1nnc(C(C)C)s1 (stereo unspecified) | 5.7% | 9.58% | -1.46% | 94.6% | 94.7% | 1% | 9.23%
16 | CCCC(=O)C1=C(O)C(C(=O)OC)C(C)(C)CC1=Nc1ccccc1 (stereo unspecified) | -12.6% | -6.79% | -0.91% | 91.2% | 88.6% | 0.685% | 2.75%
17 | COC(=O)c1cc(COc2ccc3c4c(c(=O)oc3c2)CCCC4)c(C)o1 | 2.28% | 5.14% | -0.68% | 103% | 100% | 0.985% | 3.78%

Row | SMILES | growth inhibition [1] | growth inhibition [2] | viability increase [3] | viability [4] | viability [5] | inhibition [6] | RAM network inhibition [7]
18 | CCC(C)NC(=O)C(NS(=O)(=O)c1ccc2c(c1)c(=O)n(C)c(=O)n2C)c1ccccc1 (stereo unspecified) | -5.69% | -11.3% | -1.17% | 101% | 96.6% | 1.19% | 4.7%
19 | COc1ccc(S(=O)(=O)N2CCC(C(N)=O)CC2)cc1 | 6.47% | -3.14% | 0.89% | 106% | 102% | 3.44% | 4.25%
20 | CC(C)c1nnc(NC(=O)c2cccs2)s1 | -15% | -8.46% | 0.84% | 95.5% | 86.4% | 1.23% | 6.85%
21 | CCOc1ccccc1NC(=O)C1CCN(S(=O)(=O)c2cccc3cccnc23)CC1 | 1.06% | -4.09% | -3.97% | 85.2% | 80.9% | 1.24% | 1.72%
22 | Brc1ccc(-c2noc(CCc3ccccc3)n2)o1 | -9.63% | 2.66% | 1.58% | 102% | 96.9% | 3.12% | 0.73%
23 | CCN1C(=O)c2cccc3c(N)ccc1c23 | -0.755% | -11% | -5.55% | 74.2% | 68.3% | 0% | 1.92%
24 | CCc1nnc(NC(=O)C(C)Sc2ccccc2)s1 (stereo unspecified) | 6.98% | 18.9% | 1.53% | 99.3% | 98.1% | 1.98% | -0.83%
25 | CCN1CCN(CC(O)COc2ccc(C(C)=O)cc2)CC1 (stereo unspecified) | -5.8% | -1.04% | 0.34% | 98.8% | 100% | 0.405% | 0.31%
26 | Cc1nn(-c2ccccc2)c(Cl)c1C(=O)Nc1c(C)n(C)n(-c2ccccc2)c1=O | -9% | -23% | -0.99% | 102% | 94.3% | 0.935% | 3.15%
27 | CS(=O)(=O)c1ccc(N)cc1 | -13.1% | -8.62% | -2.37% | 103% | 88.9% | 2.72% | 1.16%
28 | CCOc1ccc(C2CC(c3cccc(OC)c3)Nc3ncnn32)cc1 (stereo unspecified) | -2.08% | -1.26% | -0.82% | 94% | 90% | 1.15% | 1.4%
29 | Cc1cc(N2CCCC2)n2nc(C)nc2n1 | -10.1% | -17.2% | -0.52% | 102% | 101% | 1.88% | 1.98%
30 | COc1ccc(N(CC(=O)Nc2nc3ccc(C)cc3s2)S(=O)(=O)c2c(C)nn(C)c2C)cc1 | -5.89% | -16.3% | -7.24% | 64.9% | 57.1% | 1.33% | 6.79%
31 | O=c1c2cnn(-c3ccccc3)c2ncn1Cc1cccc(Cl)c1 | 2.21% | 2.59% | 3.21% | 102% | 91.7% | 3.21% | 6.55%
32 | C=CCN1C(=O)c2oc3ccccc3c(=O)c2C1c1ccc(O)c(OC)c1 (stereo unspecified) | 3.61% | 3.18% | -2.61% | 101% | 95.4% | 2.72% | 5.67%
33 | Cc1cc(N2C(=O)C3C4c5ccccc5C(c5ccccc54)C3C2=O)no1 (stereo unspecified) | -9.23% | -12.7% | -2.14% | 80.2% | 90.7% | 0.02% | 5.19%
